In ChEMBL document CHEMBL1123129, “Hypolipidemic activity of indan-1,3-dione derivatives in rodents” (J Med Chem, 1985):

Key:
[1] = target: T1, Sterol O-acyltransferase 1 (Mus musculus) (UniProt Q61263); assay: In Vivo effect for the hypolipidemic activity on Acyl-COA cholesterol acyltransferase in CF1 mice after 16 days of oral administration at a dose of 60 mg/kg; type: functional, organism-based; set-up: dose 60 mg/kg
T1 sequence (whole entry): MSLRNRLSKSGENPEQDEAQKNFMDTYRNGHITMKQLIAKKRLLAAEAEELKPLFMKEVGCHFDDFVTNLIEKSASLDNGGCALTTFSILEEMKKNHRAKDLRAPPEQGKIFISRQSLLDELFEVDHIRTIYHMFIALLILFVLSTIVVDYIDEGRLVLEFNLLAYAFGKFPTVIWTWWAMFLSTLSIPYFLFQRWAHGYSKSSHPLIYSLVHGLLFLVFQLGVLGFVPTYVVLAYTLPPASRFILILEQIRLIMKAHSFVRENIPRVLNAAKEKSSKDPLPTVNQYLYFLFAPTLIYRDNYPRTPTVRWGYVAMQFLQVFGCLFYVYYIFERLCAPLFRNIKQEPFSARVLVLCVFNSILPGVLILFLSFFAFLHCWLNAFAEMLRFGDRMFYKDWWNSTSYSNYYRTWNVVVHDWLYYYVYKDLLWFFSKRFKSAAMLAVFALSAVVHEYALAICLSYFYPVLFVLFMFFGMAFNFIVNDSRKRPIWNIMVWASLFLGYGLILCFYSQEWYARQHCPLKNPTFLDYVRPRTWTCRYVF
How it was run: (§1)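 CF1 male mice are dosed orally at 10–60 mg/kg per day for 16 days, with 1% CMC as the control vehicle. Liver is homogenized at 10% in 0.25 M sucrose + 0.001 M EDTA, pH 7.2. Enzymes are assayed by literature methods, with Lowry protein. Activity is given as % of control (X ± SD, N = 6), with p from Student's t test.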

Rattus norvegicus [2] = assay: Compound was evaluated for the hypolipidemic activity at 20 mg/kg per day orally for 14 days on lipid content in rat small intestine.; type: functional; conditions: route oral
How it was run: (§2)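 Male Sprague–Dawley rats were dosed orally for 14 days. Liver, small intestine and a 24-h fecal collection were lipid-extracted. Extracts were assayed for cholesterol (modified Liebermann–Burchard), triglyceride (enzymatic kit), neutral lipids, phospholipids and protein. Values are % of 1% CMC vehicle control, mean ± SD, N = 6.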

Rattus norvegicus [3] = assay: Compound was evaluated for the hypolipidemic activity at 20 mg/kg per day orally for 14 days on lipid content in rat feces.; type: functional; conditions: route oral; how it was run: as §2
[4] = target: T2, 3-hydroxy-3-methylglutaryl-coenzyme A reductase (Mus musculus) (UniProt Q01237); assay: In Vitro evaluation for the CF1 liver enzyme activity on HMG-CoA reductase at concentration 50 uM
T2 sequence (whole entry): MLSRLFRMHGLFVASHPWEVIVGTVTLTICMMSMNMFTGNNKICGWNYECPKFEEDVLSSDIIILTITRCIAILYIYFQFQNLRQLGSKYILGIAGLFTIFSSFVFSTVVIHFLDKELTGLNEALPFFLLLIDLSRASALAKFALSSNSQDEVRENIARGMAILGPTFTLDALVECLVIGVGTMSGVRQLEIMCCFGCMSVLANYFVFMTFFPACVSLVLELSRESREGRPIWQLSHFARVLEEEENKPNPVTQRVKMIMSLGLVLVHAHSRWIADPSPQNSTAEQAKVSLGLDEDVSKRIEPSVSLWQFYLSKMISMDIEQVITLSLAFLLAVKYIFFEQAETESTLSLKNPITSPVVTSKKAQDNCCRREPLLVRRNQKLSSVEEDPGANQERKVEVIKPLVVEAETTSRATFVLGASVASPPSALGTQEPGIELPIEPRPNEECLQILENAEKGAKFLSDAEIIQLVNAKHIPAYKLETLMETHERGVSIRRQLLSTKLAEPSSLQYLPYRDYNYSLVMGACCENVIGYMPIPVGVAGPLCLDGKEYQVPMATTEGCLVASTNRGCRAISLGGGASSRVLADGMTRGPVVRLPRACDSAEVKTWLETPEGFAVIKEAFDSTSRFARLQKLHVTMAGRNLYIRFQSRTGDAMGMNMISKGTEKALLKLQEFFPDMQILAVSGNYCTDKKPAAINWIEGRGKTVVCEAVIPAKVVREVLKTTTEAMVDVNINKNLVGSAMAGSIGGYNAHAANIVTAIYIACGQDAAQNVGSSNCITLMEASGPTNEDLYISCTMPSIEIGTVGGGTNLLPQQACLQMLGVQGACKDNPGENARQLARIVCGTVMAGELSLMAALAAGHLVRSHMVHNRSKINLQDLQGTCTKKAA
How it was run: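 Liver was taken from CF1 male mice and made into 10% homogenates, which were incubated with test compound at 50, 100 or 200 µM. Each enzyme was assayed by its literature method, and protein was measured by Lowry. N = 6. Activity is expressed as % of untreated control ± SD.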

Rattus norvegicus [5] = assay: Compound was evaluated for the hypolipidemic activity at 20 mg/kg per day orally for 14 days on phospholipids content in rat VLDL; type: functional; conditions: route oral
How it was run: (§3)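 Male Sprague–Dawley rats (~300 g) were dosed orally each day. Blood was drawn from the abdominal vein. Lipoprotein fractions (chylomicron, VLDL, LDL, HDL) were separated by the Hatch–Lees and Havel methods. Each fraction was assayed for cholesterol, triglyceride (enzymatic kit), neutral lipids, phospholipids and Lowry protein. Values are % of 1% CMC vehicle control, N = 6.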

Mus musculus [6] = assay: In Vivo effect for the hypolipidemic activity on Acetyl-coenzyme A synthetase in CF1 mice after 16 days of oral administration at a dose of 10 mg/kg; type: functional; how it was run: as §1
Rattus norvegicus [7] = assay: Compound was evaluated for the hypolipidemic activity at 20 mg/kg per day orally for 14 days on triglycerides content in rat lipoprotein chylomicron; p</=0.001; type: functional; conditions: route oral; how it was run: as §3
Rattus norvegicus [8] = assay: Compound was evaluated for the hypolipidemic activity at 20 mg/kg per day orally for 14 days against neutral lipids in rat lipoprotein chylomicron; type: functional; conditions: route oral; how it was run: as §3
Mus musculus [9] = species: Mus musculus; assay: In Vitro evaluation for the CF1 liver enzyme activity on Hepatic lipoprotein lipase at concentration 100 uM; type: functional
How it was run: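 Mouse liver enzymes assayed in vitro on 10% homogenates of CF1 male mouse liver, with test drug added at 50–200 μM. Each enzyme follows a published procedure. Protein is measured by Lowry. Activity is given as % of untreated control (X ± SD, N = 6).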

Rattus norvegicus [10] = assay: Compound was evaluated for the hypolipidemic activity at 20 mg/kg per day orally for 14 days on cholesterol content in rat lipoprotein chylomicron; type: functional; conditions: route oral; how it was run: as §3

Control [1]: 48%
Control [4]: 107%
Structure (SMILES): COc1ccc(C2C(=O)c3ccccc3C2=O)cc1 [ANISINDIONE]
Control (Rattus norvegicus [2]): 100%
Control (Rattus norvegicus [3]): 103%
Control (Rattus norvegicus [5]): 128%
Control (Mus musculus [6]): 83%
Control (Rattus norvegicus [7]): 72%
Control (Rattus norvegicus [8]): 99%
Control (Mus musculus [9]): 94%
Control (Rattus norvegicus [10]): 96%
